Molecules are shown by their SMILES. pIC50, pKd: −log10 of the molar value. Activity calls are given as the source filed them. The rule behind the calls is not given here.

A word on the pIC50: it is the negative decadic logarithm of the IC50, by convention in mol/L. Read a high pIC50 as a low IC50. The pKd is the negative decadic logarithm of the Kd, by convention in mol/L. Read a high pKd as a small Kd.

For assay [1], the target named is T1, Mitogen-activated protein kinase 1 (Homo sapiens, UniProt P28482). Nature of the assay: Inhibition of activated ERK2 (unknown origin) using IMAP peptide substrate after 30 mins by activated ERK2 assay. An outline of the steps:
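IMAP fluorescence-polarization assay. Started with 1 μM substrate peptide (100 nM fluorescein-labelled) and 30 μM ATP. Run 30 min, stopped with IMAP beads, read after 30 min. N = 2.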

Assay [2] addresses T1, Mitogen-activated protein kinase 1. Nature of the assay: Binding to phosphorylated ERK2 (unknown origin) by temperature dependent fluorescence (TdF) assay.
For assay [3] the target is unchanged. Put plainly: Binding to unphosphorylated ERK2 (unknown origin) by temperature dependent fluorescence (TdF) assay.
The target in assay [4] is Mitogen-activated protein kinase 1 (Mus musculus) (UniProt P63085). Put plainly: Inhibition of inactive ERK2 (mouse) coupled with human MEK1 using IMAP peptide substrate after 30 mins by coupled ERK2 assay.
The target of assay [5] is T2, Dual specificity mitogen-activated protein kinase kinase; MEK1/2 (Homo sapiens) (UniProt P36507+Q02750). Nature of the assay: Binding affinity to unphosphorylated MEK (unknown origin) by temperature dependent fluorescence (TdF) assay.
The target of assay [6] is T2, Dual specificity mitogen-activated protein kinase kinase; MEK1/2 (Homo sapiens). Put plainly: Binding affinity to phosphorylated MEK (unknown origin) by temperature dependent fluorescence (TdF) assay.

Chain of Mitogen-activated protein kinase 1 (Mus musculus) (P63085 whole entry, looked up): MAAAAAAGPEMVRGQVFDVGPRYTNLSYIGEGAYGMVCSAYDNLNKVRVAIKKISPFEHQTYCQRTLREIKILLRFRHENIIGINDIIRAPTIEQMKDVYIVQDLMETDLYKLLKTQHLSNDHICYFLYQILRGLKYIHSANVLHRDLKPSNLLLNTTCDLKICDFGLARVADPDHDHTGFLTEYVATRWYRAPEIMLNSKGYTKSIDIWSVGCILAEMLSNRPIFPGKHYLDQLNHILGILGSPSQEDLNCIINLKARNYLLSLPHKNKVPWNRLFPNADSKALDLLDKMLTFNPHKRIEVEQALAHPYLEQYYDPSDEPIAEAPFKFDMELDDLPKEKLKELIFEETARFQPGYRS
T2 sequence (P36507 whole entry, looked up): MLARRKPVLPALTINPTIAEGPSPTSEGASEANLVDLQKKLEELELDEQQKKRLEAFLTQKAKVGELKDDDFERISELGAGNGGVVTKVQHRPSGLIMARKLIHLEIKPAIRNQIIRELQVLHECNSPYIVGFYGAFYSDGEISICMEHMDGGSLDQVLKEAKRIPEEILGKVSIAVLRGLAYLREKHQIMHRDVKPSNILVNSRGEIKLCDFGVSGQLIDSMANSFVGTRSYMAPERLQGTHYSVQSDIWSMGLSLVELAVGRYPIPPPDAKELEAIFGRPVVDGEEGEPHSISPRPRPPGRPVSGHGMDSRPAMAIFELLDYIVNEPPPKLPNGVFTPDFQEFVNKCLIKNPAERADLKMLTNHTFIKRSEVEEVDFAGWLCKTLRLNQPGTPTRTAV
T2 sequence (Q02750 whole entry, looked up): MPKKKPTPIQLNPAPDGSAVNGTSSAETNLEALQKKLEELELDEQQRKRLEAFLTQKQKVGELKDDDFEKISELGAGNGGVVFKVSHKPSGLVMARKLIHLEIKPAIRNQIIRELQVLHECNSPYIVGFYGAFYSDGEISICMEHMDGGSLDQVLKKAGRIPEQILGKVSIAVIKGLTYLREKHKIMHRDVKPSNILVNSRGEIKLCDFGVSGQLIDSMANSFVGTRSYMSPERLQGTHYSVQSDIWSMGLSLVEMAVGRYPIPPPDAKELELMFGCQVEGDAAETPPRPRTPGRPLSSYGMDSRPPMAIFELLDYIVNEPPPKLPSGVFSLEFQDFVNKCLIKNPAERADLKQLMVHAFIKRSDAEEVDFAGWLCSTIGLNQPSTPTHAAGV
T1 sequence (P28482 whole entry): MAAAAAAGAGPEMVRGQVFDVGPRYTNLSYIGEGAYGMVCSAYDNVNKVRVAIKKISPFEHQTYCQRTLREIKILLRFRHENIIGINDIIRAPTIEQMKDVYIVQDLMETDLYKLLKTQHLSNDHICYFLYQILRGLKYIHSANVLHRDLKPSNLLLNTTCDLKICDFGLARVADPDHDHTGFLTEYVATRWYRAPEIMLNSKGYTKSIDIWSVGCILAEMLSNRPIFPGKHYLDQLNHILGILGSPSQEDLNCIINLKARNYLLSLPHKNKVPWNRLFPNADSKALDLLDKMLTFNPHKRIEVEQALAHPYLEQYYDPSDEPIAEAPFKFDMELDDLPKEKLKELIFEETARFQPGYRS

`O=C(NOC[C@H](O)CO)c1ccc(F)c(F)c1Nc1ccc(I)cc1F` [MIRDAMETINIB]: the figures for the pIC50 in assay [1] and in assay [4] were under 4.40 and 7.60, respectively. For the same compound, the pKd in assay [2] and in assay [3] was under 5.00 each time.

`O=C(Nc1ccc(O)c(Cl)c1)[C@@H]1CCN(CC(=O)N2CCN(c3ccc(Br)cc3)CC2)C1`: the values for the pIC50 in assay [1] and in assay [4] were 5.09 and 5.30, respectively. For the same compound, the outcome in assay [5] and in assay [6] was inactive. In addition, the pKd in assay [2] was 5.58; in assay [3], 6.03.

As to `O=C(Nc1ccc(O)c(Cl)c1)[C@@H]1CCN(CC(=O)N2CCN(c3ccc(-c4ccsc4)cc3)CC2)C1`, the pIC50 in assay [1] was 4.70; in assay [4], 5.68. Also, the result in assay [5] and in assay [6] was inactive. The pKd is 6.01 in assay [2] and 6.54 in assay [3].

Turning to `O=C(Nc1ccc(O)cc1)C1CCN(CC(=O)N2CCN(c3cccc(Cl)c3)CC2)C1` (racemic), the results for the pIC50 in assay [1] and in assay [4] were 4.91 and 5.47, respectively. Besides, the result in assay [5] and in assay [6] was inactive. For the same compound, the pKd is 5.78 in assay [2] and 6.04 in assay [3].

`O=C(Nc1ccc(O)c(Cl)c1)[C@@H]1CCN(CC(=O)N2CCN(c3nc4ccccc4s3)CC2)C1`: the pIC50 in assay [1] is 5.80; in assay [4] it was 6.32. Further, the outcome in assay [5] and in assay [6] was inactive. The pKd in assay [2] is 6.57; in assay [3], 6.77.

Turning to `CC(=O)c1ccc(N2CCN(C(=O)CN3CC[C@@H](C(=O)Nc4ccc(O)c(C)c4)C3)CC2)cc1`, the pIC50 is 5.60 in assay [1] and 5.38 in assay [4]. Besides, the result in assay [5] and in assay [6] was inactive.

For `CC(=O)c1ccc(N2CCN(C(=O)CN3CC[C@H](C(=O)Nc4ccc(O)c(Cl)c4)C3)CC2)cc1`, the pIC50 was 4.49 in assay [1] and 5.44 in assay [4]. The result in assay [5] and in assay [6] was inactive. Further, the pKd in assay [2] was 6.06; in assay [3] it was 6.44.

Regarding `CC(=O)c1ccc(N2CCN(C(=O)CN3CC[C@@H](C(=O)Nc4ccc(O)cc4Cl)C3)CC2)cc1`, the pIC50 was 4.30 in assay [1] and 4.90 in assay [4]. In addition, the result in assay [5] and in assay [6] was inactive. In addition, the pKd in assay [2] and in assay [3] was under 5.00 in each case.

Turning to `CC(=O)c1ccc(N2CCN(C(=O)CN3CC[C@@H](C(=O)Nc4ccc(O)c(Br)c4)C3)CC2)cc1`, the pIC50 in assay [1] was 5.44; in assay [4] it was 6.36. Also, the result in assay [5] and in assay [6] was inactive.

As to `CC(=O)c1ccc(N2CCN(C(=O)CN3CC[C@@H](C(=O)Nc4cc(Cl)c(O)c(Cl)c4)C3)CC2)cc1`, the result in assay [5] and in assay [6] was inactive. The pKd in assay [2] and in assay [3] was under 5.00 each time. The pIC50 in assay [4] was under 5.00.

Regarding `CC(=O)c1ccc(N2CCN(C(=O)CN3CCC(C(=O)Nc4ccc(O)c(Cl)c4)C3)CC2)cc1` (racemic), the pIC50 in assay [1] was 5.38; in assay [4], 5.92. Besides, the outcome in assay [5] and in assay [6] was inactive. In addition, the pKd is 6.57 in assay [2] and 6.82 in assay [3].

Consider `O=C(Nc1ccc(O)c(Cl)c1)[C@@H]1CCN(CC(=O)N2CCN(c3ccc(-c4ccoc4)cc3)CC2)C1`, for which the pIC50 is 5.26 in assay [1] and 5.85 in assay [4]. Further, the result in assay [5] and in assay [6] was inactive. In addition, the results for the pKd in assay [2] and in assay [3] were 6.48 and 6.92, respectively.

With `CC(=O)c1ccc(N2CCN(C(=O)CN3CC[C@@H](C(=O)Nc4ccc(O)c(F)c4)C3)CC2)cc1`, the pIC50 in assay [1] was 4.94; in assay [4], 5.89. In addition, the result in assay [5] and in assay [6] was inactive. Further, the pKd is 6.20 in assay [2] and 6.55 in assay [3].

In the case of `CC(=O)c1ccc(N2CCN(C(=O)CN3CCC(C(=O)Nc4ccc(O)cc4)C3)CC2)cc1` (racemic), the values for the pIC50 in assay [1] and in assay [4] were 4.73 and 5.40, respectively. Further, the outcome in assay [5] and in assay [6] was inactive. The pKd in assay [2] was 5.72; in assay [3], 5.97.

For the compound `O=C(Nc1ccc(O)c(Cl)c1)[C@@H]1CCN(CC(=O)N2CCN(c3ccc(-c4ccccc4)cc3)CC2)C1`, the pIC50 was 5.36 in assay [1] and 5.25 in assay [4]. For the same compound, the outcome in assay [5] and in assay [6] was inactive. The pKd is 6.14 in assay [2] and 6.82 in assay [3].

As for `O=C(Nc1ccc(O)c(Cl)c1)[C@@H]1CCN(CC(=O)N2CCN(c3cccc(Cl)c3)CC2)C1`, the values for the negative-log IC50 (pIC50) in assay [1] and in assay [4] were 5.68 and 6.15, respectively. Further, the outcome in assay [5] and in assay [6] was inactive. In addition, the pKd in assay [2] is 6.82; in assay [3], 7.15.

For the origin of these results see ChEMBL document CHEMBL3351461, “Discovery of novel, dual mechanism ERK inhibitors by affinity selection screening of an inactive kinase” (J Med Chem, 2014).
